Assay results from ChEMBL document CHEMBL3045540, “Naphthalenones from a Perenniporia sp. inhabiting the larva of a phytophagous weevil, Euops chinesis” (2012).
≈ marks a conversion by molar mass, not a printed value. Calls of active or inactive are those of the source. The rule behind the calls is not given here.

Legend:
Alternaria longipes [1] = experiment: Antifungal activity against Alternaria longipes CGMCC 3.2875 at 20 ug/ml after 48 hr by Alamar blue assay; type: functional, organism-based
Fusarium graminearum [2] = experiment: Antifungal activity against Fusarium graminearum CGMCC 3.2873 at 20 ug/ml after 48 hr by Alamar blue assay; type: functional, organism-based
Fusarium oxysporum [3] = experiment: Antifungal activity against Fusarium oxysporum CGMCC 3.2830 at 20 ug/ml after 48 hr by Alamar blue assay; type: functional, organism-based
Verticillium albo-atrum [4] = experiment: Antifungal activity against Verticillium albo-atrum CGMCC 3.4306 at 20 ug/ml after 48 hr by Alamar blue assay; type: functional, organism-based
Fusarium verticillioides [5] = experiment: Antifungal activity against Fusarium verticillioides CGMCC 3.2835 at 20 ug/ml after 48 hr by Alamar blue assay; type: functional, organism-based
Fusarium verticillioides [6] = experiment: Antifungal activity against Fusarium verticillioides CGMCC 3.2835 after 48 hr by Alamar blue assay; type: functional; settings: CGMCC 3.2835, 48 h
Method in brief: (§1)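 NCCLS-based broth microdilution, run in triplicate. Fungi were kept on PDA, and the inoculum was grown in broth at 28 °C for 48 h, then set to a final 10^4 hyphae/mL in PDB. Samples were serially diluted from a 10 mg/mL DMSO stock, with 10% Alamar blue as indicator, and incubated at 28 °C for 48 h. Fluorescence was read at 544/590 nm. MIC was the lowest concentration giving complete growth inhibition.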

Verticillium albo-atrum [7] = experiment: Antifungal activity against Verticillium albo-atrum CGMCC 3.4306 after 48 hr by Alamar blue assay; type: functional; settings: CGMCC 3.4306, 48 h; method in brief: as §1
Fusarium oxysporum [8] = experiment: Antifungal activity against Fusarium oxysporum CGMCC 3.2830 after 48 hr by Alamar blue assay; type: functional; settings: CGMCC 3.2830, 48 h; method in brief: as §1
Alternaria longipes [9] = experiment: Antifungal activity against Alternaria longipes CGMCC 3.2875 after 48 hr by Alamar blue assay; type: functional; settings: CGMCC 3.2875, 48 h
Method in brief: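 Run in triplicate per NCCLS recommendations. The strain was grown on PDA, and inoculum came from broth cultures (28 °C, 48 h), with a final suspension of 10^4 hyphae/mL in PDB. Samples were serially diluted from a 10 mg/mL DMSO stock, with 10% Alamar blue as indicator. After 28 °C for 48 h, fluorescence was read at Ex/Em 544/590 nm. MIC is the lowest concentration giving complete growth inhibition, taken from inhibition-versus-concentration plots.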

Fusarium graminearum [10] = experiment: Antifungal activity against Fusarium graminearum CGMCC 3.2873 after 48 hr by Alamar blue assay; type: functional; settings: CGMCC 3.2873, 48 h; method in brief: as §1

## CCc1c(OC)cc2c(c1O)C(=O)C[C@@]1(OC)O[C@@H](C(=O)OC)C[C@@]21O
Alternaria longipes [1]
  Activity: inactive
Fusarium graminearum [2]
  Activity: inactive
Fusarium oxysporum [3]
  Activity: inactive
Verticillium albo-atrum [4]
  Activity: inactive
Fusarium verticillioides [5]
  Activity: inactive

## CCc1c(OC)cc2c(c1O)C(=O)C[C@]1(OC)OC(=O)[C@H](O)C[C@@]21O
Alternaria longipes [1]
  Activity: inactive
Fusarium graminearum [2]
  Activity: inactive
Fusarium oxysporum [3]
  Activity: inactive
Verticillium albo-atrum [4]
  Activity: inactive
Fusarium verticillioides [5]
  Activity: inactive

## CCc1c(OC)cc2c(c1O)C(=O)C=C(OC)[C@@]21C[C@@H](O)C(=O)O1 [PERENNIPORIDE A]
Fusarium verticillioides [6]
  MIC: 20 µg/mL (≈ 59.8 µM)
Verticillium albo-atrum [7]
  MIC: 20 µg/mL (≈ 59.8 µM)
Fusarium oxysporum [8]
  MIC: 10 µg/mL (≈ 29.9 µM)
Alternaria longipes [9]
  MIC: 10 µg/mL (≈ 29.9 µM)
Fusarium graminearum [10]
  MIC: 20 µg/mL (≈ 59.8 µM)

## COC(=O)Nc1nc2ccccc2[nH]1 [CARBENDAZIM]
Fusarium verticillioides [6]
  MIC: 0.63 µg/mL (≈ 3.3 µM)
Verticillium albo-atrum [7]
  MIC: 0.63 µg/mL (≈ 3.3 µM)
Alternaria longipes [1]
  Activity: inactive
Fusarium oxysporum [8]
  MIC: 0.63 µg/mL (≈ 3.3 µM)
Fusarium graminearum [10]
  MIC: 2.5 µg/mL (≈ 13.1 µM)

## CCc1c(OC)cc2c(c1O)C(=O)C=C(OC)[C@@]2(O)C[C@@H](O)C(=O)OC
Alternaria longipes [1]
  Activity: inactive
Fusarium graminearum [2]
  Activity: inactive
Fusarium oxysporum [3]
  Activity: inactive
Verticillium albo-atrum [4]
  Activity: inactive
Fusarium verticillioides [5]
  Activity: inactive
